Screens deposited in PubChem by NMMLSC.
Sampled rows, rich in hits. Any-hit rate of the full collection: about 2.3%.
MEKK2mut PB1 HTS: MEK5 binding signal on mutant MEKK2 PB1, primary screen, biochemical, multiplex bead flow cytometry, Alexa488-MEK5 | Alexa488-MEK5 binding to MEKK2 mutant | percent response, % at 10 µM | hit rate 0.35% among 290,000 | AID 1530, 2009; in the data active = percent response above about 24%, passing the limit was not always enough
ABCG2 inh: ABCG2 efflux pump inhibitors, primary screen, multiplex with ABCB1, IgMXP3 cells, flow cytometry; Broad substrate specificity ATP-binding cassette transporter ABCG2 (Homo sapiens), Q9UNQ0; JC-1 efflux; inhibition, % at 6.6 µM; hit rate 0.1% among 190,000; AID 1325, 2008;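 active = inhibition above 80%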;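 note: 0% = DMSO and 100% = nicardipine control wells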
Target sequence (Q9UNQ0 whole entry, looked up): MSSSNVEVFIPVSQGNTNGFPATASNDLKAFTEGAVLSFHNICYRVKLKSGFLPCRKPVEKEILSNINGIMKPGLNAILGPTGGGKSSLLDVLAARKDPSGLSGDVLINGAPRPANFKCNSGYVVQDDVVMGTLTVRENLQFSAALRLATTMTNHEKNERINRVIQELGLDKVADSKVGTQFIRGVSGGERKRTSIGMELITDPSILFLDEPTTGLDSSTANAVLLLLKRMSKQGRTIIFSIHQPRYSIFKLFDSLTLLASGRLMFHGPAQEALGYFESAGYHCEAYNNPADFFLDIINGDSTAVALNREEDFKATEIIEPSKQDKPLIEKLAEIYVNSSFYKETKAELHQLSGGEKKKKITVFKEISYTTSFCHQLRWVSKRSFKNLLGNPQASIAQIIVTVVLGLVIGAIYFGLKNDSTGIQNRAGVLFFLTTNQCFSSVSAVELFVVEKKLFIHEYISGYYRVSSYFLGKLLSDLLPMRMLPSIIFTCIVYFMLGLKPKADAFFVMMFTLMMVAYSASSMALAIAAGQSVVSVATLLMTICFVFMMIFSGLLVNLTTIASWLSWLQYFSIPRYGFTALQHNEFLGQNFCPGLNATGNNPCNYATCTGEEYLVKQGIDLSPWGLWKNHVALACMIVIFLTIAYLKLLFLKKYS
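material = IgMXP3 (ABCG2) plus far-red-tagged CCRF-Adr (ABCB1) cells | amount = 3 million cells/mL, equal mix of both lines | also added = JC-1 transporter substrate | dosing = one concentration, 6.6 µM final | schedule = 10 min at 25 °C | measured by = flow cytometric JC-1 green MFI at 530 nm | read-out basis = percent efflux inhibition, scaled nicardipine 100% to DMSO 0%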
ABCB1 inh: ABCB1 efflux pump inhibitors, primary screen, cell-based, multiplex, flow cytometry, ABCG2 counter-screen; ATP-dependent translocase ABCB1 (Homo sapiens), P08183; CCRF-Adr cells, JC-1 efflux; hit rate 0.067% among 190,000; inhibition, % at 6.6 µM; in the data active = inhibition above about 40%;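 note: 0% = vehicle and 100% = reference inhibitor; higher value means more JC-1 retained so stronger ABCB1 efflux block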
MEKK3 PB1 HTS: modulators of MEKK3-MEK5 PB1 binding, primary screen, biochemical, wildtype MEKK3, multiplex bead flow cytometry, Alexa488-MEK5 | bead-based flow cytometry, Alexa488-MEK5 binding to MEKK3; actives lie on both sides; 0 = blocked by unlabeled MEK5, 100 = vehicle | binding response (% of control), % at 10 µM | hit rate 1.4% among 290,000 | AID 1529, 2009;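 active = binding response more than 3 SD above or below the average of its plate-row segment, actives on both sides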;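 note: Alexa488 bead fluorescence after subtracting the streptavidin-only scavenger bead signal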
MEKK2 WT-MEK5: modulators of MEK5 binding to wildtype MEKK2, primary screen, biochemical, multiplex bead flow cytometry, Alexa488-MEK5 | Alexa488-MEK5 binding to MEKK2 WT; actives lie on both sides | AID 1531, 2009 | hit rate 1.1% among 290,000 | Mitogen-activated protein kinase kinase kinase 2 (Homo sapiens), Q9Y2U5 | binding response (% of control), % at 10 µM; in the data active = binding response below about 67% or above about 130%
MEKK2wt confirm: modulators of MEK5 binding to wildtype MEKK2, confirmation, biochemical, single concentration, multiplex bead flow cytometry; shares compounds with MEKK3 PB1 HTS; Alexa488-MEK5 binding to MEKK2 WT; actives lie on both sides; binding response (% of control), % at 10 µM; hit rate 2.4% among 5,900; in the data active = binding response below about 16% or above about 210%; inactive = in between
MEKK2mut-MEK5: mutant MEKK2 PB1-MEK5 binding signal retest – biochemical, single concentration, multiplex bead flow cytometry, confirmation; hit rate 2% among 5,900; shares compounds with MEKK3 PB1 HTS; percent response, % at 10 µM; Alexa488-MEK5 binding to MEKK2 mutant; in the data active = percent response mostly above about 71%, no sharp cut-off; inactive = mostly below about 38%;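 note: higher means compound restores mutant binding toward wildtype level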
MEKK3-MEK5 inh: MEKK3 wild-type PB1 binding to MEK5, inhibitors, confirmation, biochemical, bead multiplex flow cytometry, single concentration, wildtype | shares compounds with MEKK3 PB1 HTS | Alexa488-MEK5 binding to MEKK3; hits give low values | binding response (% of control), % at 10 µM | hit rate 1.8% among 5,900 | AID 1894, 2009;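 active = binding response below 72% of control, or above a set upper limit, though filed actives all read lower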;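 note: 100% = DMSO only wells and 0% = binding blocked by excess unlabeled MEK5; lower values mean stronger disruption of MEK5 binding to MEKK3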
An asterisk follows results filed as active; . = no result shown; [ ] = dose if it differs, or a comment.

SMILES | MEKK2mut PB1 HTS | ABCG2 inh | ABCB1 inh | MEKK3 PB1 HTS | MEKK2 WT-MEK5 | MEKK2wt confirm | MEKK2mut-MEK5 | MEKK3-MEK5 inh
COc1ccccc1N1CCN(C(=O)c2ccc(CSc3ccccc3)cc2)CC1 | 0 | 4 | 1 | 128* | 107 | 100 | 1 | 104
Cc1c(CCOC(=O)CC23CC4CC(CC(C)(C4)C2)C3)sc[n+]1CC(=O)c1ccccc1 | 6 | 0 | 0 | 108 | 153* | 155 | 7 | 101
CCN(CC(=O)Nc1cccc(OC)c1)C(=O)c1ccco1 | 0 | . | . | 99 | 102 | . | . | .
COc1ccc(N2CCN(CCCNC(=O)CN3C(=O)COc4ccccc43)CC2)cc1 | 11 | . | . | 101 | 128 | . | . | .
CN(C)CCCN(C(=O)c1sc2ccccc2c1Cl)c1nc2ccc(F)cc2s1 | 5 | -1 | 0 | 111 | 143* | 179 | 36 | 105
CC(NC(=O)/C=C/c1cnc2ccccc2n1)C12CC3CC(CC(C3)C1)C2 (configuration not stated) | 0 | 13 | 1 | 134* | 102 | 97 | 0 | 104
Cc1nn(-c2ccccc2)c(C)c1/C=N/NC(=O)c1cc(-c2cccs2)[nH]n1 | -1 | -2 | 1 | 102 | 101 | . | . | .
COc1ccc([N+](=O)[O-])cc1NC(=O)c1ccc(C)o1 | 1 | 37 | 2 | 187* | 109 | 96 | -1 | 95
CCCCC(Sc1nc(C)c(Cc2ccccc2)c(=O)[nH]1)C(=O)O (configuration not stated) | -3 | . | . | 92 | 100 | . | . | .
Cc1ccc(CN2CCC(Oc3cccc(C(=O)NCc4cccnc4)c3)CC2)o1 | 10 | . | . | 103 | 110 | . | . | .
COc1ccc(S(=O)(=O)NC2CC2)cc1Cl | 3 | . | . | 102 | 106 | . | . | .
CCOc1ccc(S(=O)(=O)N(CC)CC(=O)NC2CC2)cc1 | 4 | . | . | 101 | 103 | . | . | .
Cn1cccc1C(=O)NC(=O)CSc1nnc(C2CC2)n1-c1ccccc1 | 8 | 2 | 0 | 127* | 122 | 93 | -4 | 95
CCc1cc(=O)oc2cc(C)cc(OC(C)C(=O)NC(Cc3c[nH]c4ccc(O)cc34)C(=O)O)c12 (configuration not stated) | -2 | . | . | 97 | 99 | . | . | .
CCN(CC)c1ccc(/C=N/NC(=O)C(O)(c2ccccc2)c2ccccc2)o1 | 0 | 0 | 0 | 75*[inhibitor] | 95 | 100 | 0 | 103
O=C(Nc1ccc(Cl)cc1)c1ccc(S(=O)(=O)N2CCOCC2)cc1 | -3 | . | . | 103 | 100 | . | . | .
Cc1cc2oc(=O)cc(CN3CCCc4ccccc43)c2cc1C | 228* | 3 | 0 | 105 | . | 92 | -13 | 100
Cc1nn(-c2ccccc2)c(N)c1C(c1ccc(C(C)C)cc1)c1c(C)nn(-c2ccccc2)c1N | 0 | 20 | 9 | 146* | 106 | 96 | 0 | 97
Cc1cc(NC(=O)CCC(=O)N(Cc2ccc(F)cc2)C(C(=O)NC2CCCC2)c2ccco2)no1 (configuration not stated) | 8 | . | . | 100 | 104 | . | . | .
CN(Cc1ccccc1)C(=O)CCC1CCN(C(=O)CCC(F)(F)F)CC1 | 0 | . | . | 100 | 100 | . | . | .
Cc1cc2oc3cc(NCCC4CCCN4C)ccc3c(=O)c2cc1C (configuration not stated) | 22 | . | . | 109 | 178* | 142 | 21 | 103
N#CC1=C(N)Oc2cc(O)ccc2C1c1cccnc1 (configuration not stated) | 1 | 0 | 0 | 132* | 120 | 108 | -5 | 102
Cc1ccc(-n2nnnc2SCC(=O)NC2CCCc3ccccc32)c(C)c1 (configuration not stated) | 0 | 3 | 2 | 100 | 97 | . | . | .
Cc1nn(C)cc1-c1cc(C(=O)O)c2ccccc2n1 | -3 | 3 | 1 | 65*[inhibitor] | 23*[inhibitor] | 95 | -3 | 97
C/C=C/c1ccc(OCC(O)CNCCc2ccc(OC)cc2)c(OC)c1 (configuration not stated) | 8 | . | . | 103 | 120 | . | . | .
SMILES | MEKK2mut PB1 HTS | ABCG2 inh | ABCB1 inh | MEKK3 PB1 HTS | MEKK2 WT-MEK5 | MEKK2wt confirm | MEKK2mut-MEK5 | MEKK3-MEK5 inh
Cc1ccc(C(c2c(C)nn(-c3ccccc3)c2N)c2c(C)nn(-c3ccccc3)c2N)cc1 | -1 | 6 | 7 | 99 | 96 | . | . | .
Cc1cc(C)cc(NC(=O)CN2CCC(NC(=O)c3ccccc3F)CC2)c1 | 8 | . | . | 104 | 135* | 117 | 6 | 101
CC(=O)c1c(C)[nH]c(C(=O)NC2=NCCS2)c1C | -14 | 4 | 0 | 2.0*[inhibitor] | 3.0*[inhibitor] | 1.0*[inhibitor] | -29 | 2.0*
O=C1C(=O)N(CCCO)C(c2ccc(Br)cc2)/C1=C(\O)c1ccc(Br)cc1 (configuration not stated) | 28* | . | . | 111 | 113 | 94 | -3 | 100
Cn1c(=O)oc2cc(S(=O)(=O)NCc3ccc(Cl)cc3)ccc21 | -57 | . | . | 0.0*[inhibitor] | -6.0*[inhibitor] | 93 | -9 | 100
O=C(CNC1C(=O)Nc2ccccc21)Sc1ccccc1 (configuration not stated) | -20 | 0 | 1 | 2.0*[inhibitor] | 3.0*[inhibitor] | 97 | -3 | 105
Cc1ccc(NC(=O)c2c([N+](=O)[O-])c(C(C)(C)C)nn2C)c(C)c1 | 1 | 22 | 3 | 137* | 109 | 103 | 4 | 105
COc1cc(/C=C(\NC(=O)c2ccccc2)C(=O)NCC(=O)O)c([N+](=O)[O-])cc1OC | 0 | 7 | 1 | 132* | 108 | 109 | 21 | 111
O=c1cc(CSc2nnc(COc3ccccc3)o2)c2ccccc2[nH]1 | 7 | 3 | 0 | 125* | 121 | 100 | -1 | 101
Cn1ncc(Cl)c(Oc2ccccc2)c1=O | 3 | 1 | 0 | 103 | 103 | . | . | .
CCNCc1cc(Cl)c(OCc2ccccc2)c(OCC)c1 | 1 | 1 | 1 | 111 | 112 | . | . | .
N#Cc1ccsc1NC(=O)CN1CCN(S(=O)(=O)c2ccccc2C(F)(F)F)CC1 | 1 | 1 | 1 | 55*[inhibitor] | 91 | 97 | -1 | 100
O=C(O)c1cc(N/N=C/c2ccc(OCc3ccccc3)cc2)ccc1Cl | 134* | 0 | -1 | 112 | 186* | 99 | 1 | 102
O=C(N/N=C(\c1ccccc1)c1cccnc1)c1cc(O)ccc1O | 7 | . | . | 102 | 106 | . | . | .
Cc1[nH]c2c(ccc3ccccc32)c1C1C(CCN)C1(C)C (configuration not stated) | 37 | 1 | 0 | 107 | 208* | 166 | 41 | 108
O=C(NNC(=S)Nc1cccc(C(F)(F)F)c1)c1cccc(Cl)c1 | -1 | 0 | 0 | 100 | 99 | . | . | .
